# Source: ChEMBL document CHEMBL1124360, “Dihydropyrimidines: novel calcium antagonists with potent and long-lasting vasodilative and antihypertensive activity” (J Med Chem, 1989)
# Assays:
# Canis familiaris [1] = test: Effective dose that lowers vascular resistance by, 30% in dogs when administered intravenously; assay type: functional; conditions: Canis lupus familiaris, iv
# Method in brief: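 Mongrel dogs (7-15 kg, either sex) are anesthetized with thiopental 30 mg/kg iv or ip, then urethane 400 mg/kg plus α-chloralose 60 mg/kg iv, and ventilated. Left vertebral flow is measured by electromagnetic probe and femoral arterial pressure is recorded. Resistance is pressure divided by flow. Compounds in ethanol are given iv at 0.05 mL/kg in cumulative rising doses; the dose cutting resistance 30% is taken (N = 3).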
# Canis familiaris [2] = test: (§1) Time to peak response on lowering of vascular resistance, in dogs when administered intravenously; assay type: organism-based, Canis lupus familiaris; conditions: dog, in vivo, iv
# Canis familiaris [3] = species: Canis familiaris; test: Effective dose against atrioventricular conduction in dogs at which they prolong atrioventricular conduction time by 30%; assay type: functional; conditions: Canis lupus familiaris
# Method in brief: (§2)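 Anesthetized open-chest dogs; atrium paced with square-wave pulses of 1.5-2.5 V, 2 ms, at 2.5 Hz. AV conduction time is the interval between atrial and ventricular electrograms. Compounds are dissolved in 100% DMSO and injected iv into the femoral vein at 0.05 mL/kg. Reported as the dose prolonging AVCT by 30% (mean ± SE, N = 4-5) or the dose inducing AV block.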
# Canis familiaris [4] = species: Canis familiaris; test: Dose at which compound induce atrioventricular block in dogs; range is 100-300; assay type: functional, Canis lupus familiaris; method in brief: as §2
# [5] = target: T1, Voltage-gated L-type calcium channel (Rattus norvegicus, UniProt P22002+Q02485+P27732); test: Inhibition of [3H]nitrendipine binding to L-type calcium channels of rat cerebral cortex; assay type: tissue-based
# Method in brief: (§3)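 Rat cerebral cortex is homogenized in ice-cold 50 mM Tris-HCl pH 7.7 and washed by repeated 40000g spins. Homogenate is incubated with 0.2 nM [³H]nitrendipine and drug for 1 h at 25 °C, then vacuum-filtered on glass-fiber filters and counted by liquid scintillation. Nonspecific binding is defined with 1 μM unlabeled nitrendipine.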
# Canis familiaris [6] = test: as §1; assay type: ADME, organism-based, Canis lupus familiaris; conditions: dog, in vivo, iv
# Canis familiaris [7] = species: Canis familiaris; test: Dose at which compound induce atrioventricular block in dogs; range is 100-3000; assay type: functional, Canis lupus familiaris; method in brief: as §2
# Canis familiaris [8] = species: Canis familiaris; test: Dose at which compound induce atrioventricular block in dogs; AV means atrioventricular; range is 1000-3000; assay type: functional, Canis lupus familiaris; method in brief: as §2
# [9] = target: T1, Voltage-gated L-type calcium channel; test: Inhibition of [3H]- Nitrendipine binding to L-type calcium channels of rat cerebral cortex; assay type: tissue-based; method in brief: as §3
smiles,measurement,setting,value
CCOC(=O)C1=C(C)NC(=O)N(C(=O)OCC(c2ccccc2)c2ccccc2)C1c1cccc([N+](=O)[O-])c1 (configuration not stated),ED30,Canis familiaris [1],10.6 µg/kg
CCOC(=O)C1=C(C)NC(=O)N(C(=O)OCCN(C)Cc2ccccc2)C1c1cccc(Cl)c1 (configuration not stated),ED30,Canis familiaris [1],43 µg/kg
CCOC(=O)N1C(C)=NC(C)=C(C(=O)OCCN(C)Cc2ccccc2)C1c1ccccc1[N+](=O)[O-] (configuration not stated),ED30,Canis familiaris [1],13 µg/kg
CC1=NC(C)=C(C(=O)OC(C)C)C(c2ccccc2[N+](=O)[O-])N1C(=O)OCCN(CCc1ccccc1)Cc1ccccc1 (configuration not stated),Tp,Canis familiaris [2],2.7 min
same,ED30,Canis familiaris [1],1.2 µg/kg
COC(=O)C1=C(C#N)NC(C)=C(C(=O)OC(C)C)C1c1cccc([N+](=O)[O-])c1 (configuration not stated) [NILVADIPINE],ED30,Canis familiaris [3],34 µg/kg
same,AV block,Canis familiaris [4],100 µg/kg
same,IC50,[5],1.04 nM
CCCCCCCOC(=O)N1C(C)=NC(C)=C(C(=O)OCC2CC2)C1c1ccccc1[N+](=O)[O-] (configuration not stated),ED30,Canis familiaris [1],5.6 µg/kg
COC(=O)C1=C(C)NC(C)=C(C(=O)OC)C1c1ccccc1[N+](=O)[O-] [NIFEDIPINE],ED30,Canis familiaris [1],0.5 µg/kg
same,Tp,Canis familiaris [6],0.7 min
COC(=O)C1=C(C)NC(C)=C(C(=O)OCCN(C)Cc2ccccc2)C1c1cccc([N+](=O)[O-])c1 (configuration not stated) [NICARDIPINE],ED30,Canis familiaris [3],175 µg/kg
same,ED30,Canis familiaris [1],3 µg/kg
same,AV block,Canis familiaris [7],100 µg/kg
same,IC50,[5],2.66 nM
same,Tp,Canis familiaris [6],1.2 min
CCOC(=O)N1C(C(F)(F)F)=NC(C)=C(C(=O)OC(C)C)C1c1ccccc1[N+](=O)[O-] (configuration not stated),ED30,Canis familiaris [1],8.3 µg/kg
CC1=NC(C)=C(C(=O)OC(C)C)C(c2ccccc2[N+](=O)[O-])N1C(=O)OCCN(Cc1ccccc1)Cc1ccc2ccccc2c1 (configuration not stated),ED30,Canis familiaris [3],762 µg/kg
same,ED30,Canis familiaris [1],1.8 µg/kg
same,AV block,Canis familiaris [8],1000 µg/kg
same,IC50,[9],7.08 nM
same,Tp,Canis familiaris [6],7.9 min
CCOC(=O)C1=C(C)NC(C)=C(C(=O)OC)C1c1cccc([N+](=O)[O-])c1 (configuration not stated) [NITRENDIPINE],Tp,Canis familiaris [2],1 min
same,ED30,Canis familiaris [1],1.2 µg/kg
CC1=C(C(=O)OC(C)C)C(c2ccccc2[N+](=O)[O-])N(C(=O)OCCN(Cc2ccccc2)Cc2ccc3ccccc3c2)C(N(C)C)=N1 (configuration not stated),ED30,Canis familiaris [1],> 100 µg/kg
CCOC(=O)N1C(CC)=NC(C)=C(C(=O)OC(C)C)C1c1ccccc1[N+](=O)[O-] (configuration not stated),ED30,Canis familiaris [1],8 µg/kg
CCOC(=O)C1=C(Cl)N=C(C)N(C(=O)OCCN(Cc2ccccc2)Cc2ccc3ccccc3c2)C1c1ccccc1[N+](=O)[O-] (configuration not stated),Tp,Canis familiaris [2],5.2 min
same,ED30,Canis familiaris [1],10 µg/kg
CC1=C(C(=O)OC(C)C)C(c2ccccc2[N+](=O)[O-])N(C(=O)OCCN(Cc2ccccc2)Cc2ccccc2)C(C(F)(F)F)=N1 (configuration not stated),ED30,Canis familiaris [1],6.8 µg/kg
CO/C(O)=C1/C(C)=NC(C)=C(C(=O)OCCN2CCN(C(c3ccccc3)c3ccccc3)CC2)C1c1cccc([N+](=O)[O-])c1 (configuration not stated),IC50,[9],8.68 nM
CC1=NC(C)=C(C(=O)OCC2CC2)C(c2ccccc2[N+](=O)[O-])N1C(=O)OCCN(CCCc1ccccc1)Cc1ccccc1 (configuration not stated),Tp,Canis familiaris [2],4.8 min
same,ED30,Canis familiaris [3],843 µg/kg
same,ED30,Canis familiaris [1],4.3 µg/kg
same,AV block,Canis familiaris [8],1000 µg/kg
CCOC(=O)C1=C(COCCN(Cc2ccccc2)Cc2ccc(Cl)c(Cl)c2)N=C(C)N(C(=O)OC)C1c1ccccc1[N+](=O)[O-].Cl (configuration not stated),ED30,Canis familiaris [1],> 100 µg/kg
CCOC(=O)C1=C(C)N=C(C)N(C(=O)OCC)C1c1cccc([N+](=O)[O-])c1 (configuration not stated),ED30,Canis familiaris [1],10 µg/kg
CC1=C(C(=O)OC(C)C)C(c2ccccc2[N+](=O)[O-])N(C(=O)OCCN(Cc2ccccc2)Cc2ccc3ccccc3c2)C=N1 (configuration not stated),ED30,Canis familiaris [1],> 100 µg/kg
CC1=NC(C)=C(C(=O)OC(C)C)C(c2ccccc2[N+](=O)[O-])N1C(=O)OCCN(Cc1ccccc1)c1ccccc1 (configuration not stated),Tp,Canis familiaris [2],1.9 min
same,ED30,Canis familiaris [1],0.74 µg/kg
CCCCCCCOC(=O)C1=C(C)N=C(C)N(C(=O)OCCN(Cc2ccccc2)Cc2ccccc2)C1c1ccccc1[N+](=O)[O-] (configuration not stated),ED30,Canis familiaris [1],> 30 µg/kg
CCOC(=O)C1=C(C)N=C(C)N(C(=O)OCC)C1c1ccccc1[N+](=O)[O-] (configuration not stated),ED30,Canis familiaris [1],3 µg/kg
CCOC(=O)C1=C(C)N=C(C)N(C(=O)OCC)C1c1ccccc1Cl (configuration not stated),ED30,Canis familiaris [1],5 µg/kg
CC1=C(C(=O)OC(C)C)C(c2ccccc2[N+](=O)[O-])N(C(=O)OCCN(Cc2ccccc2)Cc2ccc3ccccc3c2)C(C(C)C)=N1 (configuration not stated),ED30,Canis familiaris [1],> 100 µg/kg
CCCCCCCOC(=O)N1C(=O)NC(C)=C(C(=O)OCC2CC2)C1c1ccccc1[N+](=O)[O-] (configuration not stated),Tp,Canis familiaris [2],1.9 min
same,ED30,Canis familiaris [1],2.3 µg/kg
CCCCCCCOC(=O)N1C(C)=NC(C)=C(C(=O)OCC)C1c1ccccc1[N+](=O)[O-] (configuration not stated),ED30,Canis familiaris [1],3.2 µg/kg
CCCCOC(=O)C1=C(C)N=C(C)N(C(=O)OCCN(Cc2ccccc2)Cc2ccccc2)C1c1ccccc1[N+](=O)[O-] (configuration not stated),Tp,Canis familiaris [2],4.7 min
same,ED30,Canis familiaris [1],6.8 µg/kg
CCCCCCCOC(=O)C1=C(C)N=C(C)N(C(=O)OCC)C1c1ccccc1[N+](=O)[O-] (configuration not stated),ED30,Canis familiaris [1],23 µg/kg
CCC1N=C(C)/C(=C(/O)OC(C)C)C(c2ccccc2[N+](=O)[O-])N1C(=O)OCN(Cc1ccccc1)Cc1ccc(Cl)c(Cl)c1 (configuration not stated),Tp,Canis familiaris [2],5.5 min
same,ED30,Canis familiaris [1],19.5 µg/kg
CCOC(=O)C1=C(C)N=C(C)N(C(=O)OCC)C1c1ccccc1Br (configuration not stated),ED30,Canis familiaris [1],5 µg/kg
CC1=NC(C)=C(C(=O)OC(C)C)C(c2ccccc2[N+](=O)[O-])N1C(=O)OCCN(Cc1ccccc1)Cc1ccccc1 (configuration not stated),Tp,Canis familiaris [2],2.6 min
same,ED30,Canis familiaris [1],2.8 µg/kg
CCC1=NC(C)=C(C(=O)OC(C)C)C(c2ccccc2[N+](=O)[O-])N1C(=O)OCCN(Cc1ccccc1)Cc1ccc2ccccc2c1 (configuration not stated),ED30,Canis familiaris [1],27 µg/kg
CC1=C(C(=O)OCC2CC2)C(c2cccc([N+](=O)[O-])c2)N(C(=O)OCCN(C)Cc2ccccc2)C(=O)N1 (configuration not stated),ED30,Canis familiaris [1],13 µg/kg
CC1=NC(C)=C(C(=O)OCC2CC2)C(c2ccccc2[N+](=O)[O-])N1C(=O)OCCN(C/C=C/c1ccccc1)Cc1ccccc1 (configuration not stated),Tp,Canis familiaris [2],5.6 min
same,ED30,Canis familiaris [1],3.9 µg/kg
CCCCCCCOC(=O)C1=C(C)N=C(C)N(C(=O)OCCCCCCC)C1c1ccccc1[N+](=O)[O-] (configuration not stated),ED30,Canis familiaris [1],180 µg/kg
CC1=NC(C)=C(C(=O)OC(C)C)C(c2ccccc2[N+](=O)[O-])N1C(=O)OCCN(Cc1ccccc1)Cc1ccc(Cl)c(Cl)c1 (configuration not stated),ED30,Canis familiaris [3],596 µg/kg
same,ED30,Canis familiaris [1],2.1 µg/kg
same,AV block,Canis familiaris [8],1000 µg/kg
same,IC50,[9],2.05 nM
same,Tp,Canis familiaris [6],10.8 min
CCCCCCCOC(=O)N1C(=O)NC(C)=C(C(=O)OCC2CC2)C1c1cccc([N+](=O)[O-])c1 (configuration not stated),ED30,Canis familiaris [1],3 µg/kg
CC1=NC(C)=C(C(=O)OCC2CC2)C(c2ccccc2[N+](=O)[O-])N1C(=O)OCCN(C)Cc1ccccc1 (configuration not stated),ED30,Canis familiaris [1],0.5 µg/kg
CCOC(=O)C1=C(C)N=C(C)N(C(=O)OCCN(C)Cc2ccccc2)C1c1ccccc1[N+](=O)[O-] (configuration not stated),ED30,Canis familiaris [1],0.75 µg/kg
CC1=C(C(=O)OC(C)C)C(c2ccccc2[N+](=O)[O-])N(C(=O)OCCN(Cc2ccccc2)Cc2ccc3ccccc3c2)C(=O)N1 (configuration not stated),Tp,Canis familiaris [2],7.8 min
same,ED30,Canis familiaris [1],10 µg/kg
CSC1=NC(C)=C(C(=O)OC(C)C)C(c2ccccc2[N+](=O)[O-])N1C(=O)OCCN(Cc1ccccc1)Cc1ccc2ccccc2c1 (configuration not stated),ED30,Canis familiaris [1],> 100 µg/kg
CCC1N=C(C)/C(=C(/O)OC(C)C)C(c2ccccc2[N+](=O)[O-])N1C(=O)OCN(Cc1ccccc1)Cc1ccc2ccccc2c1 (configuration not stated),Tp,Canis familiaris [2],7.2 min
same,ED30,Canis familiaris [1],13.5 µg/kg
